# From ChEMBL document CHEMBL5058577, “EUbOPEN Chemogenomics Library 2 (Multiplex)” (2022)
# Test system: U2OS
# Experiment: Multiplex assay against U2OS
# Assay type: toxicity, cell-based
# Settings: human
# In short: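 Hoechst33342, BioTracker Green Microtubule Cytoskeleton Dye, MitoTracker Red and Annexin V Alexa Fluor 680 were added to live cells at seeding, and imaging on a CQ1 microscope at 37°C and 5% CO2 followed compound addition. Gating by CellPathfinder machine learning separated cells into Hoechst high-intensity objects or normal cells, then normal cells into healthy, pyknosed or fragmented nuclei, then pyknosed cells into mitotic or apoptotic. Per cents of healthy-nucleus cells are reported for the tubulin, mitochondrial-mass and membrane-permeability phenotypes.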
# [1] = 12 h, 1 µM, compound concentration 1 uM, replicate 1
# [2] = 12 h, 1 µM, compound concentration 1 uM, replicate 2
# [3] = 12 h, 10 µM, compound concentration 10 uM, replicate 1
# [4] = 12 h, 10 µM, compound concentration 10 uM, replicate 2
# [5] = 24 h, 1 µM, compound concentration 1 uM, replicate 1
# [6] = 24 h, 1 µM, compound concentration 1 uM, replicate 2
# [7] = 24 h, 10 µM, compound concentration 10 uM, replicate 1
# [8] = 24 h, 10 µM, compound concentration 10 uM, replicate 2
# [9] = 48 h, 1 µM, compound concentration 1 uM, replicate 1
# [10] = 48 h, 1 µM, compound concentration 1 uM, replicate 2
# [11] = 48 h, 10 µM, compound concentration 10 uM, replicate 1
# [12] = 48 h, 10 µM, compound concentration 10 uM, replicate 2
smiles,measurement,setting,value
N#Cc1cc(F)cc(-c2nc(-c3ccc(F)cn3)no2)c1,Population Apoptotic (%),[1],55%
same,Population Fragmented Nuclei (%),[1],24%
same,Population Healthy Nuclei (%),[1],65%
same,Population Hoechst High Intensity Objects (%),[1],1%
same,Population Membrane Permeable-Phenotype (%),[1],5%
same,Population Mitochondria Different-Phenotype (%),[1],0%
same,Population Mitotic Cells (%),[1],44%
same,Population Normal (%),[1],98%
same,Population Pyknosed Nuclei (%),[1],10%
same,Population Tubulin-Different-Phenotype (%),[1],3%
same,Total Cell Count,[1],178
same,Population Apoptotic (%),[2],100%
same,Population Fragmented Nuclei (%),[2],17%
same,Population Healthy Nuclei (%),[2],79%
same,Population Hoechst High Intensity Objects (%),[2],0%
same,Population Membrane Permeable-Phenotype (%),[2],6%
same,Population Mitochondria Different-Phenotype (%),[2],5%
same,Population Mitotic Cells (%),[2],0%
same,Population Normal (%),[2],99%
same,Population Pyknosed Nuclei (%),[2],4%
same,Population Tubulin-Different-Phenotype (%),[2],2%
same,Total Cell Count,[2],101
same,Population Apoptotic (%),[3],76%
same,Population Fragmented Nuclei (%),[3],33%
same,Population Healthy Nuclei (%),[3],59%
same,Population Hoechst High Intensity Objects (%),[3],1%
same,Population Membrane Permeable-Phenotype (%),[3],8%
same,Population Mitochondria Different-Phenotype (%),[3],2%
same,Population Mitotic Cells (%),[3],23%
same,Population Normal (%),[3],98%
same,Population Pyknosed Nuclei (%),[3],6%
same,Population Tubulin-Different-Phenotype (%),[3],2%
same,Total Cell Count,[3],196
same,Population Apoptotic (%),[4],88%
same,Population Fragmented Nuclei (%),[4],12%
same,Population Healthy Nuclei (%),[4],81%
same,Population Membrane Permeable-Phenotype (%),[4],7%
same,Population Mitochondria Different-Phenotype (%),[4],4%
same,Population Mitotic Cells (%),[4],11%
same,Population Tubulin-Different-Phenotype (%),[4],1%
same,Total Cell Count,[4],151
same,Population Apoptotic (%),[5],90%
same,Population Fragmented Nuclei (%),[5],22%
same,Population Healthy Nuclei (%),[5],66%
same,Population Hoechst High Intensity Objects (%),[5],4%
same,Population Membrane Permeable-Phenotype (%),[5],8%
same,Population Mitochondria Different-Phenotype (%),[5],0%
same,Population Mitotic Cells (%),[5],9%
same,Population Normal (%),[5],95%
same,Population Pyknosed Nuclei (%),[5],11%
same,Population Tubulin-Different-Phenotype (%),[5],4%
same,Total Cell Count,[5],197
same,Population Fragmented Nuclei (%),[6],8%
same,Population Healthy Nuclei (%),[6],84%
same,Population Hoechst High Intensity Objects (%),[6],0%
same,Population Membrane Permeable-Phenotype (%),[6],2%
same,Population Mitochondria Different-Phenotype (%),[6],3%
same,Population Mitotic Cells (%),[6],10%
same,Population Normal (%),[6],99%
same,Population Pyknosed Nuclei (%),[6],8%
same,Population Tubulin-Different-Phenotype (%),[6],2%
same,Total Cell Count,[6],126
same,Population Apoptotic (%),[7],93%
same,Population Fragmented Nuclei (%),[7],32%
same,Population Healthy Nuclei (%),[7],60%
same,Population Hoechst High Intensity Objects (%),[7],1%
same,Population Membrane Permeable-Phenotype (%),[7],7%
same,Population Mitochondria Different-Phenotype (%),[7],0%
same,Population Mitotic Cells (%),[7],6%
same,Population Normal (%),[7],98%
same,Population Pyknosed Nuclei (%),[7],7%
same,Population Tubulin-Different-Phenotype (%),[7],2%
same,Total Cell Count,[7],230
same,Population Apoptotic (%),[8],88%
same,Population Fragmented Nuclei (%),[8],9%
same,Population Healthy Nuclei (%),[8],85%
same,Population Hoechst High Intensity Objects (%),[8],0%
same,Population Membrane Permeable-Phenotype (%),[8],5%
same,Population Mitochondria Different-Phenotype (%),[8],1%
same,Population Mitotic Cells (%),[8],11%
same,Population Normal (%),[8],99%
same,Population Pyknosed Nuclei (%),[8],4%
same,Population Tubulin-Different-Phenotype (%),[8],1%
same,Total Cell Count,[8],216
same,Population Apoptotic (%),[9],96%
same,Population Fragmented Nuclei (%),[9],18%
same,Population Healthy Nuclei (%),[9],71%
same,Population Hoechst High Intensity Objects (%),[9],1%
same,Population Membrane Permeable-Phenotype (%),[9],4%
same,Population Mitochondria Different-Phenotype (%),[9],0%
same,Population Mitotic Cells (%),[9],3%
same,Population Normal (%),[9],98%
same,Population Pyknosed Nuclei (%),[9],9%
same,Population Tubulin-Different-Phenotype (%),[9],2%
same,Total Cell Count,[9],290
same,Population Apoptotic (%),[10],100%
same,Population Fragmented Nuclei (%),[10],15%
same,Population Healthy Nuclei (%),[10],79%
same,Population Mitochondria Different-Phenotype (%),[10],3%
same,Population Mitotic Cells (%),[10],0%
same,Population Pyknosed Nuclei (%),[10],5%
same,Population Tubulin-Different-Phenotype (%),[10],1%
same,Total Cell Count,[10],199
same,Population Apoptotic (%),[11],85%
same,Population Fragmented Nuclei (%),[11],30%
same,Population Healthy Nuclei (%),[11],62%
same,Population Hoechst High Intensity Objects (%),[11],1%
same,Population Membrane Permeable-Phenotype (%),[11],6%
same,Population Mitochondria Different-Phenotype (%),[11],2%
same,Population Mitotic Cells (%),[11],14%
same,Population Normal (%),[11],98%
same,Population Pyknosed Nuclei (%),[11],7%
same,Population Tubulin-Different-Phenotype (%),[11],3%
same,Total Cell Count,[11],282
same,Population Apoptotic (%),[12],94%
same,Population Fragmented Nuclei (%),[12],10%
same,Population Healthy Nuclei (%),[12],84%
same,Population Membrane Permeable-Phenotype (%),[12],4%
same,Population Mitotic Cells (%),[12],5%
same,Population Pyknosed Nuclei (%),[12],5%
same,Population Tubulin-Different-Phenotype (%),[12],2%
same,Total Cell Count,[12],344
